Legend:
[1] = Antioxidant activity assessed as nitric oxide radical scavenging activity at 40 uM after 3 hrs by Griess assay; format: physicochemical
Procedure, shortened: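 Sodium nitroprusside (50 mM stock in phosphate buffer pH 7.4) mixed with test compound and phosphate buffer, incubated 3 h at 37.4 °C. Aliquot diluted with Griess reagent, absorbance read after 20 min at 546 nm. Inhibition = (Acontrol−Atest)/Acontrol×100; triplicate.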

[2] = Antioxidant activity assessed as FeCl2-induced lipoperoxidation at 40 uM incubated for 2 hrs in dark by ferric thiocyanate method
[3] = target: Amyloid-beta precursor protein (Homo sapiens) (UniProt P05067); experiment: Inhibition of Amyloid beta (1 to 42) (unknown origin) self aggregation at 10 uM measured every 5 mins with shake for 15 secs by ThT fluorescence assay relative to control
Sequence of Amyloid-beta precursor protein (Homo sapiens) (P05067 whole entry): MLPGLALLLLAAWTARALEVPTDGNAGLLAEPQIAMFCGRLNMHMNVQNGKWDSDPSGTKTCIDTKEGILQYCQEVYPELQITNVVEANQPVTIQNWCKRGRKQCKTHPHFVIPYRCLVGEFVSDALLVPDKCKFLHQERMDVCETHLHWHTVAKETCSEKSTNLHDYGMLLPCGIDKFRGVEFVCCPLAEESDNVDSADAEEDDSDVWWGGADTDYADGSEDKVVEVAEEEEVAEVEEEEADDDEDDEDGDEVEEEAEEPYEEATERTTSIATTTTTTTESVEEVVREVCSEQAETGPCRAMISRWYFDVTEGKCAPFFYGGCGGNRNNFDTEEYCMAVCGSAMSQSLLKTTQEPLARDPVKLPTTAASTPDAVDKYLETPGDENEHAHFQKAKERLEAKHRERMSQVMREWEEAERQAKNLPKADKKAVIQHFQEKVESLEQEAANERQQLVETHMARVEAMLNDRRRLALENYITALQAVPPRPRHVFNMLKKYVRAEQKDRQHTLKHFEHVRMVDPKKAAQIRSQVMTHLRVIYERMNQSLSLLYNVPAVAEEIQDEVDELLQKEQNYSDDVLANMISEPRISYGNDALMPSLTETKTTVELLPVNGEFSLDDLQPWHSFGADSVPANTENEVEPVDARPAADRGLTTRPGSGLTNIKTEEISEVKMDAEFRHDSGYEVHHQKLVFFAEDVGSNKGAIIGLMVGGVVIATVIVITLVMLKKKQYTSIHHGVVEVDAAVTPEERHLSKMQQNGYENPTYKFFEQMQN
Procedure, shortened: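 Aβ1-42 (85 μL at 250 μg/mL) with thioflavin T (10 μL at 2 mM) and compound (1 μL of 1 mM) in 100 μL kit buffer; control without compound plus blanks. Fluorescence at 37 °C every 5 min, 15 s shaking between reads, Ex/Em 440/484 nm. Inhibition = 100 − (IFi/IFo×100).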

[4] = Antioxidant activity assessed as DPPH radical scavenging activity after 30 mins by microplate reader method; format: physicochemical
Procedure, shortened: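 Compounds diluted from DMSO stock into absolute ethanol, incubated with 100 μM DPPH for 30 min at room temperature in the dark; absorbance at 517 nm. Scavenging % = (Acontrol−Asample)/Acontrol×100 versus vehicle control.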

[5] = Cytotoxicity against human KB cells assessed as inhibition of cell proliferation at 10^-5 M after 72 hrs by MTS assay relative control; format: cell-based
Procedure, shortened: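 KB nasopharyngeal carcinoma cells in D-MEM with 10% fetal calf serum and antibiotics under 5% CO2; 1000 cells/well, treated 24 h after plating with compounds in DMSO (1% final), exposed 72 h. MTS read at 490 nm; inhibition = (1−OD treated/OD control)×100, triplicate.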

[6] = Metal chelating activity of the compound assessed as formation of copper complex at 50 uM after 10 mins by UV-visible spectroscopy; format: physicochemical
Procedure, shortened: (§1)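 Compound in methanol (from 50 mM DMSO stock) at 50 μM mixed with equimolar CuCl2 or FeCl2, 10 min at room temperature; spectra scanned 230–600 nm at 298 K. Difference spectra obtained by subtracting the metal-alone spectrum from the mixture spectrum.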

[7] = Metal chelating activity of the compound assessed as formation of iron complex at 50 uM after 10 mins by UV-visible spectroscopy; format: physicochemical; procedure, shortened: as §1
[8] = Binding affinity to Cu2+ assessed as association constant after 10 to 60 mins by UV-visible spectra analysis
Procedure, shortened: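 Ligand titration in methanol–10 mM Tris pH 7.4 (8:2, v/v): compound 0 to 200 μM incubated with or without CuCl2 (50 μM), room temperature. Scanned 230–600 nm at 10 and 60 min. Difference spectra (mixture minus compound) read at each compound's specific wavelength give bound complex and free ligand, using stoichiometry from Job plots at 100 μM total.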

[9] = Binding affinity to Cu2+ assessed as dissociation constant after 10 to 60 mins by UV-visible spectra analysis
Procedure, shortened: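 In methanol–10 mM Tris pH 7.4 (8:2 v/v), compound 0–200 μM incubated with or without CuCl2 50 μM; scans 230–600 nm after 10 and 60 min. Absorbance difference at each compound's specific wavelength gave complex and free-ligand concentrations using the saturation maximum and stoichiometry from Job plots (total 100 μM, varying mole fraction).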

[10] = Half life in 10 mM phosphate buffer at 20 uM at pH 7.4 at 25 degC by UHPLC analysis; format: physicochemical
Procedure, shortened: (§2)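 20 μM compound (from 10 mM DMSO stock) in 10 mM phosphate buffer pH 7.4, ionic strength 150 mM with KCl, at 25 °C, n=3. Sampled at 6 times over 0 to 5 or 8 h by UHPLC-PDA on a C18 column with water/acetonitrile gradient (0.01% formic acid). Half-life from exponential regression of disappearance versus time.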

[11] = Chemical stability in 10 mM phosphate buffer at 20 uM at pH 7.4 at 25 degC after 5 hrs by UHPLC analysis; format: physicochemical; settings: pH 7.4, 5 h; procedure, shortened: as §2
[12] = Permeability of the compound at 100 uM at pH 7.4 after 4 hrs by PAMPA-BBB assay

For `COc1ccc(/C=C2/C(=O)c3cccn3C2c2ccc(O)c(OC)c2)cc1O` (centres undefined), which Activity [1] is on record?
The Activity was 57.7%.

And the peroxidation % [2]?
The peroxidation % was 58.2%.

And the inhibition [3]?
The inhibition was 15.9%.

What about the EC50 [4] of the same molecule?
Its EC50 is over 250 µM.

And the inhibition at 72 h, 10 µM [5]?
Its inhibition at 72 h, 10 µM is 0%.

What about the Activity [6] of the same molecule?
The Activity was “Not Active”.

What about the Activity [7] of the same molecule?
The Activity was “Not Active”.

What does the source list for `COc1ccc(C2/C(=C\c3ccc(O)c(OC)c3)C(=O)c3cccn32)cc1O` (centres undefined)?
Activity [1]: 55.1%; peroxidation % [2]: 56.4%; inhibition [3]: 12.8%; EC50 [4]: 99.5 µM; inhibition at 72 h, 10 µM [5]: 29%; Activity [6]: Active; Activity [7]: Active

Which Activity [1] does the source give for `COc1ccc(C2/C(=C\c3ccc(O)c(O)c3)C(=O)c3cccn32)cc1O` (centres undefined) here?
Its Activity is 57.5%.

And the peroxidation % [2]?
The peroxidation % was 51.3%.

What about the inhibition [3] of the same molecule?
The inhibition was 24.9%.

And the logKa [8]?
The logKa was 4.15.

What about the EC50 [4] of the same molecule?
The EC50 was 12.8 µM.

What about the Kd [9] of the same molecule?
Its Kd is 70.5 µM.

And the inhibition at 72 h, 10 µM [5]?
Its inhibition at 72 h, 10 µM is 0%.

And the Activity [6]?
The Activity was “Active”.

And the half-life at 20 µM [10]?
Its half-life at 20 µM is 714 min.

What about the Activity [7] of the same molecule?
The Activity was “Active”.

For `COc1ccc(/C=C2/C(=O)c3cccn3C2c2ccc(O)c(OC)c2)c(OC)c1` (centres undefined), which Activity [1] is on record?
The Activity was 40.3%.

And the peroxidation % [2]?
The peroxidation % was 67.5%.

What about the inhibition [3] of the same molecule?
The inhibition was 6%.

And the EC50 [4]?
Its EC50 is over 250 µM.

And the inhibition at 72 h, 10 µM [5]?
Its inhibition at 72 h, 10 µM is 38%.

And the Activity [6]?
Its Activity is “Not Active”.

And the Activity [7]?
Its Activity is “Not Active”.

Which Activity [1] does the source give for `COc1cc(C2/C(=C\c3ccc(O)c(O)c3)C(=O)c3cccn32)ccc1O` (centres undefined) here?
The Activity was 58%.

And the peroxidation % [2]?
Its peroxidation % is 50.6%.

What about the inhibition [3] of the same molecule?
The inhibition was 26.1%.

What about the logKa [8] of the same molecule?
The logKa was 4.65.

What about the EC50 [4] of the same molecule?
The EC50 was 12 µM.

What about the Kd [9] of the same molecule?
Its Kd is 22.1 µM.

What about the inhibition at 72 h, 10 µM [5] of the same molecule?
The inhibition at 72 h, 10 µM was 0%.

What about the Activity [6] of the same molecule?
Its Activity is “Active”.

What about the half-life at 20 µM [10] of the same molecule?
The half-life at 20 µM was 408 min.

What about the Activity [7] of the same molecule?
Its Activity is “Active”.

What does the source list for `COc1cc(/C=C2/C(=O)c3cccn3C2c2ccccc2)ccc1O` (centres undefined)?
Activity [1]: 51.7%; peroxidation % [2]: 67.4%; inhibition [3]: 14.5%; EC50 [4]: > 250 µM; inhibition at 72 h, 10 µM [5]: 24%; Activity [6]: Not Active

What does the source list for `O=C1/C(=C/c2ccc(O)c(O)c2)C(c2ccc(O)c(O)c2)n2cccc21` (centres undefined)?
Activity [1]: 47.1%; peroxidation % [2]: 47%; inhibition [3]: 27%; logKa [8]: 4.7; EC50 [4]: 9.6 µM; Kd [9]: 19.9 µM; inhibition at 72 h, 10 µM [5]: 0%; Activity [6]: Active; half-life at 20 µM [10]: 384 min; Activity [7]: Active

Which results are given for `COc1cc(C2/C(=C\c3cc(OC)c(O)c(OC)c3)C(=O)c3cccn32)ccc1O` (centres undefined)?
Activity [1]: 35.3%; peroxidation % [2]: 70.4%; inhibition [3]: 30.1%; EC50 [4]: 246 µM; inhibition at 72 h, 10 µM [5]: 0%; Activity [6]: Not Active; Activity [7]: Not Active

Which Activity [1] does the source give for `COc1ccc(/C=C2/C(=O)c3cccn3C2c2ccc(OC)c(O)c2)cc1O` (centres undefined) here?
Its Activity is 53.7%.

What about the peroxidation % [2] of the same molecule?
Its peroxidation % is 71%.

And the inhibition [3]?
The inhibition was 8.4%.

What about the EC50 [4] of the same molecule?
Its EC50 is over 250 µM.

And the inhibition at 72 h, 10 µM [5]?
The inhibition at 72 h, 10 µM was 24%.

And the Activity [6]?
Its Activity is “Active”.

And the Activity [7]?
The Activity was “Active”.

Which results are given for `O=C1/C(=C/c2ccc(O)c(O)c2)C(c2ccccc2)n2cccc21` (centres undefined)?
Activity [1]: 65.6%; peroxidation % [2]: 57%; Stability [11]: Stable; inhibition [3]: 28.7%; logKa [8]: 5.65; EC50 [4]: 12.6 µM; Kd [9]: 2.2 µM; inhibition at 72 h, 10 µM [5]: 0%; Activity [6]: Active; Activity [7]: Active

For `COc1cc(/C=C2/C(=O)c3cccn3C2c2ccc(O)c(OC)c2)ccc1O` (centres undefined), which Activity [1] is on record?
Its Activity is 57%.

And the peroxidation % [2]?
The peroxidation % was 48.5%.

What about the inhibition [3] of the same molecule?
The inhibition was 10.4%.

What about the EC50 [4] of the same molecule?
The EC50 was 101 µM.

What about the inhibition at 72 h, 10 µM [5] of the same molecule?
The inhibition at 72 h, 10 µM was 0%.

And the Activity [6]?
Its Activity is “Active”.

And the Activity [7]?
Its Activity is “Active”.

With `O=C1/C(=C/c2ccccc2)C(c2ccccc2)n2cccc21` (centres undefined) as the molecule, how does the Activity [1] read?
The Activity was 34.4%.

And the peroxidation % [2]?
The peroxidation % was 55.1%.

What about the inhibition [3] of the same molecule?
The inhibition was 1.4%.

What about the inhibition at 72 h, 10 µM [5] of the same molecule?
The inhibition at 72 h, 10 µM was 41%.

What does the source list for `COc1cc(C2/C(=C\c3ccc(OCc4ccccc4)c(OCc4ccccc4)c3)C(=O)c3cccn32)ccc1OCc1ccccc1` (centres undefined)?
Activity [1]: 30.7%; peroxidation % [2]: 92.8%; inhibition [3]: 4.2%; EC50 [4]: > 250 µM; inhibition at 72 h, 10 µM [5]: 0%

Which results are given for `COc1cc(/C=C/C(=O)CC(=O)/C=C/c2ccc(O)c(OC)c2)ccc1O` [CURCUMIN]?
Activity [1]: 60.4%; EC50 [4]: 19.2 µM; inhibition at 72 h, 10 µM [5]: 83%; Activity [6]: Active; Activity [7]: Active

With `Cn1c(=O)c2[nH]cnc2n(C)c1=O.O` [THEOPHYLLINE] as the molecule, how does the “log Pe” value [12] read?
The value was under -6.

For `COc1cc(C2/C(=C\c3cc(OC)c(OC)c(OC)c3)C(=O)c3cccn32)ccc1O` (centres undefined), which Activity [1] is on record?
The Activity was 32.6%.

What about the peroxidation % [2] of the same molecule?
The peroxidation % was 67.1%.

What about the inhibition [3] of the same molecule?
The inhibition was 23.6%.

And the EC50 [4]?
Its EC50 is over 250 µM.

And the Activity [6]?
Its Activity is “Not Active”.

And the Activity [7]?
Its Activity is “Not Active”.

Which Activity [1] does the source give for `O=c1c(O)c(-c2ccc(O)c(O)c2)oc2cc(O)cc(O)c12` [QUERCETIN] here?
Its Activity is 70.7%.

What does the source list for `COc1cc(/C=C/C(=O)O)ccc1O` [FERULATE]?
Activity [1]: 46.4%; peroxidation % [2]: 47%; EC50 [4]: 43.2 µM

For `Cc1c(C)c2c(c(C)c1O)CCC(C)(C(=O)O)O2` (centres undefined) [TROLOX], which EC50 [4] is on record?
Its EC50 is 18.2 µM.
